Calls of active or inactive are those of the source.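 Rule for the calls, unless noted: active = a full or partial loss of lipid-probe fluorescence in the fish gall bladder, intestine or both, judged by eye; inactive = no fluorescence loss, or compound toxic to the fish.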
Columns and labels:
[1] = inhibitors of TNFa-induced NFkB p65 translocation, primary screen, imaging, HUVEC, MLSMR starter and 10KST1 sets (AID 438;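 active = inhibition above 20% together with a positive visual image hit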;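 note: compound added about 3h40 before a 20 min TNFalpha stimulation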;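 for inhibition: signal is the nuclear over cytoplasmic p65 intensity ratio per well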); conditions: HUVEC TNFa-induced p65 nuclear translocation; cell count: measured here: nuclei count (cytotoxicity indicator), at 2.08 µM; inhibition: at 2 µM, stronger effect = higher value, 0% TNFa-plus-vehicle, 100% no-TNFa wells
[2] = endothelial E-selectin expression blockers – imaging, HUVEC, immunofluorescence, MLSMR starter and 10KST1 sets, primary screen (AID 487;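 active = visually confirmed hit in the image check and inhibition above 20%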;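 for inhibition: signal is fraction of cell area covered by stained E-selectin grains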;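 for nuclei count: 100% = median nuclei count of all wells on the same plate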); conditions: HUVEC TNFalpha-induced E-selectin immunofluorescence imaging, at 2 µM; inhibition: stronger effect = higher value; nuclei count: measured here: cell number, toxicity
[3] = Primary imaging screen for DUSP6 inhibitors that restore phospho-Erk in transfected HeLa cells, chemical complementation (AID 609;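 active = compounds giving at least 50% inhibition in the cell-based MKP-3 phosphatase rescue imaging test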;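 for inhibition: phospho-Erk level distribution per well compared with pooled transfected vehicle control wells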); conditions: HeLa MKP-3 transfected, phospho-Erk imaging KS statistic, at 10 µM, cells stimulated with TPA for 15 min
[4] = biological target: Dual specificity protein phosphatase 6 (Homo sapiens) (UniProt Q16828); experiment: as above; conditions: HeLa MKP-3 transfected, phospho-Erk imaging KS statistic; at 10 µM; stronger effect = higher value; cells stimulated with TPA for 15 min
Dual specificity protein phosphatase 6 (Homo sapiens), sequence (Q16828 whole entry, looked up): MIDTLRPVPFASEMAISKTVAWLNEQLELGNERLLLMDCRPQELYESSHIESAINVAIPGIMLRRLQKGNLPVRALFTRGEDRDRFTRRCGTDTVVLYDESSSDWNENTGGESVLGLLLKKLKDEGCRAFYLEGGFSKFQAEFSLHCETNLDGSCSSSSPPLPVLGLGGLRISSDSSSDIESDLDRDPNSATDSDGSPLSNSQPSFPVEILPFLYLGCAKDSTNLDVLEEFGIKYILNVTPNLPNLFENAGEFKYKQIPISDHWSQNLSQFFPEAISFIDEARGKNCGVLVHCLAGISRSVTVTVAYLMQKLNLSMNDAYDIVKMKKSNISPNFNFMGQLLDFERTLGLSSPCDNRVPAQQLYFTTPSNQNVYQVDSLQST

[5] = biological target: Voltage-gated potassium channel subunit beta-2 (Rattus norvegicus) (UniProt P62483); experiment: inhibitors of rat Kvbeta2 reductase activity – biochemical, NADPH fluorescence, primary screen (AID 622;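 active = fluorescence slope higher than the sample average by over 3 SD, cut at about -0.22 in these data, passing the limit was not always enough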;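 note: slope of raw intensity against log time taken from 70 to 1610 s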); conditions: recombinant KvBeta, 4-cyanobenzaldehyde reduction, at 10 µM, stronger effect = higher value
Voltage-gated potassium channel subunit beta-2 (Rattus norvegicus), sequence (P62483 whole entry, looked up): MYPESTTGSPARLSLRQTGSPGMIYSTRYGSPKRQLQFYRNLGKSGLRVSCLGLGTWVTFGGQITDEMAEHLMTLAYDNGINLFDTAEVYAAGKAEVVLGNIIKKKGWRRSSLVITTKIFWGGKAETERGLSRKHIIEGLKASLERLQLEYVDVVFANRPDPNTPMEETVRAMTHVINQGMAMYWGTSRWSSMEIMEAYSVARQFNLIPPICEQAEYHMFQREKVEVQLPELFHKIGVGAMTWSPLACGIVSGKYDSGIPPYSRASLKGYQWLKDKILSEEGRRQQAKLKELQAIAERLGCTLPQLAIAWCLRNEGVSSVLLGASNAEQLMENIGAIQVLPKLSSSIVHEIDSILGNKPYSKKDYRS

[6] = biological target: Voltage-gated potassium channel subunit beta-2 (Rattus norvegicus) (UniProt P62483); experiment: enhancers of rat Kvbeta2 NADPH turnover – biochemical, NADPH fluorescence, primary screen (AID 623;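 active = NADPH fluorescence slope more negative than the mean of all samples by about 3 SD, 99.7% confidence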;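 note: fluorescence intensity change per second fitted from 20 to 320 s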); conditions: Recombinant KvBeta, NADPH fluorescence decrease slope, 10 min; at 10 µM; stronger effect = lower value
[7] = biological target: Muscarinic acetylcholine receptor M4 (Homo sapiens) (UniProt P08173); experiment: M4-linked GIRK flux change, two-sided – cell-based, HEK293 M4/GIRK, thallium flux, BTC-AM, M4 allosteric agonist project, primary screen (AID 625;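 active = fluorescence slope after compound addition differing from the mean of all tested samples at 99.7% confidence, mostly higher but some lower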;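 note: thallium influx through GIRK channels coupled to M4 in HEK293 cells with BTC-AM dye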); conditions: at 10 µM, actives lie on both sides
Muscarinic acetylcholine receptor M4 (Homo sapiens), sequence (P08173 whole entry, looked up): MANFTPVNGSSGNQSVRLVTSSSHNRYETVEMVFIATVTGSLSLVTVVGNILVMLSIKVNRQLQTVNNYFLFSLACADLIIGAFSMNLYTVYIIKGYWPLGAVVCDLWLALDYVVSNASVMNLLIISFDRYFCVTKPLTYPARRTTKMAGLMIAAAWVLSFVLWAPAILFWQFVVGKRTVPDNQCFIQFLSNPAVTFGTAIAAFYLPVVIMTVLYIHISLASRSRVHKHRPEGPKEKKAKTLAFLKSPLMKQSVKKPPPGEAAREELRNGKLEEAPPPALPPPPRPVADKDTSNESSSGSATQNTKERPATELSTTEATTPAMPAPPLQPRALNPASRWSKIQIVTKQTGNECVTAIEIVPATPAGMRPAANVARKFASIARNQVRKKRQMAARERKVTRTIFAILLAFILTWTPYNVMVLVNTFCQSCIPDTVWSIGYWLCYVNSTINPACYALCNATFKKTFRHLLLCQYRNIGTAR
In short: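 assay system = HEK293 cells with M4 receptor and GIRK channels | medium = pH 7.3 thallium assay buffer | doses = 10 µM final, single point | timing = cells overnight at 37 °C, BTC-AM loading 1 h, reads 2 min total | signal = BTC-AM fluorescence, 1 Hz kinetic reads | read-out = post-addition slope, 15–24 s, of baseline-normalized fluorescence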

[8] = inhibitors of larval lipid processing in zebrafish, primary screen, whole organism, PED6 fluorescence, gall bladder and intestine (AID 686); conditions: Zebrafish larvae PED6 lipid processing, fluorescence scoring; screened at 20 µM (by protocol);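 note: larvae 5 to 7 days old with five fish per well; signal comes from phospholipase A2 cleavage of quenched PED6 carried via bile; overnight exposure to compound and PED6 before scoring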
In short: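 Also added: quenched phospholipase substrate PED6, 100 nM final, ingested by larvae; System: zebrafish larvae, 5-7 d; Quantity: 5 larvae per well; Compound: 20 µM single dose; Schedule: overnight compound and PED6 incubation; Read-out: visual per-well fluorescence inhibition score; Measured by: By-eye fluorescence microscopy; Medium: E3.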

[9] = loss of swimming-algae plug formation – whole organism, Chlamydomonas reinhardtii, WT vs cilia-less mutant, absorbance, 96-well, primary screen (AID 463189;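 active = inhibition at or above 50% relative to wild type and mutant plate controls; inactive = inhibition below 50%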;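 note: 0% = wild type cc124 cells in DMSO and 100% = ciliumless bld1 mutant cells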); conditions: Chlamydomonas reinhardtii gravitaxis, OD600 absorbance, 2 days; at 10 µM; stronger effect = higher value
[10] = measured here: cell density z-score
[11] = measured here: nuclear c-Myc green intensity z-score
[12] = measured here: nuclear pErk red intensity z-score, stronger effect = higher value

Structure (SMILES)	cell count [1]	inhibition [1]	inhibition [2]	nuclei count [2] [%]	z-score [3, 10]	z-score [3, 11]	z-score [3, 12]	inhibition [4]	fluorescence slope [5]	NADPH fluorescence slope [6]	fluorescence slope [7]	outcome [8]	inhibition [9]
COC(=O)CSc1nc2c(c(=O)n(C)c(=O)n2C)n1CCC(C)C	599	-7% (inactive)	-120% (inactive)	130	-2.77	3.03	-2.44	3.42% (inactive)	-0.394 (inactive)	6.8e-06 (inactive)	0.00549 (inactive)	inactive	-12.3% (inactive)
Cc1cccn2c(=O)c3cc(C(=O)NCc4cccnc4)c(=N)n(C)c3nc12	734	7.8% (inactive)	-3.9% (inactive)	154	-0.252	0.503	1.16	7.83% (inactive)	-0.403 (inactive)	-4.4e-05 (inactive)	0.00535 (inactive)	inactive	2.07% (inactive)
C=CCN(CC=C)c1nc2ccccc2nc1C(C#N)C(=O)OC(C)C (centres undefined)	639	-6.1% (inactive)	-48.1% (inactive)	173	-0.0253	-0.36	0.934	-13.3% (inactive)	-0.467 (inactive)	-4.8e-05 (inactive)	0.00206 (inactive)	inactive	7.18% (inactive)
CCOC(=O)CNC(=O)CCCCCC(=O)NCC(=O)OCC	367	-1.3% (inactive)	-27.8% (inactive)	132	-0.497	0.819	0.154	11.4% (inactive)	-0.431 (inactive)	-9.3e-05 (inactive)	0.00362 (inactive)	inactive	21.4% (inactive)
O=S(=O)(c1ccccc1)N(CC(O)CN1CCCCC1)c1ccccc1 (centres undefined)	596	-4.6% (inactive)	36.6% (inactive)	84.8	-0.887	0.0372	0.232	5.42% (inactive)	-0.342 (inactive)	-2.3e-05 (inactive)	0.00483 (inactive)	inactive	26.5% (inactive)
O=C(c1ccc(=O)oc1)N1CCN(C(c2ccccc2)c2ccccc2)CC1	630	-3.2% (inactive)	-22.1% (inactive)	168	-0.99	0.461	1.67	-3.95% (inactive)	-0.474 (inactive)	-7.6e-05 (inactive)	0.00524 (inactive)	inactive	4.32% (inactive)
CCc1nc(N2CCN(C(=O)c3ccccc3)CC2)c(C#N)c2c1COC(C)(C)C2	548	2% (inactive)	-77.4% (inactive)	113	-0.584	0.135	0.894	3.42% (inactive)	-0.474 (inactive)	6.5e-05 (inactive)	0.00455 (inactive)	inactive	5.51% (inactive)
CCOC(=O)c1c(NC(=O)CN2CCOCC2)sc2c1CC(C)(C)OC2	525	-12.5% (inactive)	-92.8% (inactive)	146	0.295	-0.682	-0.184	3.49% (inactive)	-0.465 (inactive)	-4.6e-05 (inactive)	0.00443 (inactive)	inactive	-12.3% (inactive)
Cn1ncc(N=Cc2c(O)ccc3ccccc23)c1C(=O)N1CCOCC1	713	-2.5% (inactive)	-43.6% (inactive)	175	0.977	0.19	0.26	3.97% (inactive)	-0.482 (inactive)	-9.8e-05 (inactive)	0.00513 (inactive)	inactive	11.5% (inactive)
CN1CCc2c(c3c(n2C)CCN(C)[C@@H]3c2cccnc2)[C@H]1c1cccnc1	406	-15.1% (inactive)	-320% (inactive)	159	0.329	-0.347	0.296	15.4% (inactive)	-0.478 (inactive)	-5.4e-05 (inactive)	0.00388 (inactive)	inactive; toxic	5.73% (inactive)
Cc1cccc(C)c1OCC(=O)Nc1cccc(-c2nnc(-c3ccccc3)o2)c1	634	-2.9% (inactive)	27.8% (inactive)	82.9	-2.16	1.5	0.715	-9.53% (inactive)	-0.492 (inactive)	-4.2e-05 (inactive)	0.00887 (inactive)	inactive	-17.1% (inactive)
Cc1cc(N2C(=O)C(=O)/C(=C(/O)c3ccccc3)C2c2cccs2)no1 (centres undefined)	668	0.1% (inactive)	-91.9% (inactive)	165	0.267	-0.396	-0.163	6.04% (inactive)	-0.486 (inactive)	-1.4e-05 (inactive)	0.00578 (inactive)	inactive	24.8% (inactive)
O=c1oc2c(CN3CCCCC3)c(O)ccc2c2c1CCCCC2	566	-6.1% (inactive)	34% (inactive)	168	1.43	-1.18	-0.137	14.4% (inactive)	-0.00573 (inactive)	8.5e-07 (inactive)	0.00521 (inactive)	inactive	3.57% (inactive)
